From publication PMC3756293 (Translational Psychiatry, 2013)
Entries after “also recorded” stand apart in the source; their conditions may differ. Like-named read-outs stand apart in the source and are kept apart here.

Columns and labels:
[1] = Plasma pharmacokinetics of ABT-384 and metabolites after five daily doses; type: in vivo, human
[2] = CSF pharmacokinetics of ABT-384 and acid metabolite after five daily doses; type: in vivo, human; settings: for CSF levels as percent of the free plasma levels / CSF levels as percent of the total plasma levels: 1-50 mg QD for 5 days; for CSF/free plasma exposure ratio: across the dose range tested (1-50 mg QD)
Summary of the method: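 Two subjects received 50 mg QD for 5 days. CSF was drawn by catheter before dosing, every 30 min for 8 h, and at 9, 12, 16 and 24 h. Other subjects were sampled hourly during the D4 cortisol infusions plus set post-dose times. Parent and acid metabolite were measured by validated HPLC–MS with D6 stable-label internal standards, injected directly without online solid-phase extraction.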

[3] = 1 mg ABT-384 QD for 7 days; cited from earlier work
[4] = daily doses up to 100 mg, healthy volunteers and elderly subjects; cited from earlier work
[5] = molecular target: T1, 11-beta-hydroxysteroid dehydrogenase type 1 (HSD-1) (Homo sapiens, UniProt P28845); settings: cited from earlier work
[6] = Preclinical tissue distribution, liver relative to plasma; type: in vivo; settings: monkeys; data on file
[7] = molecular target: T1, 11-beta-hydroxysteroid dehydrogenase type 1 (HSD-1); type: in vivo
Summary of the method: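 During primed continuous D4 cortisol infusions after five daily doses, plasma was collected hourly. Labeled cortisol and cortisone were measured by mass spectrometry, and the plasma D3 cortisol/D3 cortisone ratio served as a measure of total-body HSD-1 activity.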

[8] = Preclinical tissue distribution, liver relative to plasma; type: in vivo; settings: rats; data on file
[9] = Safety and tolerability in the clinical study; type: in vivo, human
Summary of the method: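 This open-label, single-site multiple-dose study ran 1–50 mg QD for 5 days. Subjects were confined from Day −1 until at least 48 h after CSF catheter removal, and adverse events were recorded until 30 days after the last dose.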

[10] = molecular target: T1, 11-beta-hydroxysteroid dehydrogenase type 1 (HSD-1); type: in vivo; settings: regimens of 1-50 mg ABT-384 QD for 5 days, spot urine
[11] = molecular target: T1, 11-beta-hydroxysteroid dehydrogenase type 1 (HSD-1); type: in vivo; remark: listed apart in the source
HSD-1 = HSD-1 (Homo sapiens, UniProt P28845); assay: HSD-1 binding and dissociation kinetics in vitro; settings: data on file
[12] = molecular target: T1, 11-beta-hydroxysteroid dehydrogenase type 1 (HSD-1); assay: Peripheral HSD-1 inhibition: 1-; type: in vivo
Summary of the method: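 Plasma was sampled hourly during two 8 h D4 cortisol infusions on Days 5–6, after 5 days of once-daily dosing. Inhibition = 1 − (plasma D3 cortisol/plasma D4 cortisol), where 1 approximates the steady-state ratio seen in untreated control subjects. Values are given per time point across both infusions (16 time points).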

[13] = 1-50 mg ABT-384 QD for 5 days, healthy men

T1 sequence (P28845 whole entry): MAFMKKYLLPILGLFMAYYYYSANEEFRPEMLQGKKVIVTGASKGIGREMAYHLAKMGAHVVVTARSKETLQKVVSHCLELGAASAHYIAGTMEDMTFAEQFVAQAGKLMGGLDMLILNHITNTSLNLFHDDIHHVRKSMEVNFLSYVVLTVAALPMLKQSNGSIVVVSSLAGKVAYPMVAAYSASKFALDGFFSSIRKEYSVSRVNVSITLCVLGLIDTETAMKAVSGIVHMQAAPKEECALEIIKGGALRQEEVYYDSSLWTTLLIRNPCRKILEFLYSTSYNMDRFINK
Sequence of HSD-1 (P28845 whole entry): as above

O=C(O)C(O)(c1cccs1)c1cccs1 [Acid Metabolite]
mean acid metabolite/parent AUC0-24 ratio in plasma ([1]; plasma): < 20%
mean acid metabolite/parent Cmax ratio in plasma ([1]; plasma): < 10%
mean metabolite/parent Cmax ratio ([1]; plasma, 1-50 mg QD for 5 days): 6–9%
CSF levels as percent of the free plasma levels [2]: 110–150%
CSF levels as percent of the total plasma levels [2]: 3–4%
mean acid metabolite/parent AUC0-24 ratio in CSF ([2]; CSF): 70–90%
mean acid metabolite/parent Cmax ratio in CSF ([2]; CSF): ~40%
CSF/free plasma exposure ratio [2]: greater than 1
mean plasma Cmax [3]: 0.31 ng/mL

CC(C)(C(=O)NC1C2CC3CC1CC(C(N)=O)(C3)C2)N1CCN(c2ccc(C(F)(F)F)cn2)CC1 (centres unmarked) [ABT-384]
tolerability [4]: generally well tolerated
decrease of ratio of urine cortisol metabolites to cortisone metabolite ([5]; 1-100 mg ABT-384 QD for 7 days, 24-h urine collection): 87–97%
hepatic HSD-1 inhibition ([5]; regimens from 1 mg daily (1 mg QD for 7 days)): fully inhibited hepatic HSD-1; also recorded: full hepatic HSD-1 inhibition for 24 h
distribution to the liver relative to the plasma [6]: preferentially distributes to the liver
time to peak levels in the plasma ([1]; after last dose on Day 5, 1-50 mg QD): 1.5 to 3 h
plasma Cmax at which full peripheral HSD-1 inhibition was observed ([1]; man): ~2 ng/mL
peripheral HSD-1 inhibition ([7]; 1 mg QD, each hour from 33 to 40 h after the last dose): 81–87%
peripheral HSD-1 inhibition ([7]; ABT-384 1 mg daily, five daily doses, up to 40 h after last dose): ≥ 81%
peripheral HSD-1 inhibition ([7]; ABT-384 regimens ⩾2 mg daily, five daily doses, up to 40 h after last dose): ≥ 88%
HSD-1 inhibition predicted from plasma Cmax ([7]; plasma Cmax ~2 ng ml^−1, assuming reversible inhibition, in the absence of preferential tissue distribution): ~60%
distribution to the liver relative to the plasma [8]: preferentially distributes to the liver
adrenocorticotropic hormone or cortisol values above normal [9, 13]: No subject showed adrenocorticotropic hormone or cortisol values above normal
changes of clinical laboratory tests, vital signs or electrocardiography parameters [9, 13]: No clinically significant changes
deaths, serious adverse events, discontinuations due to adverse events [9, 13]: No deaths, other serious adverse events or discontinuations due to adverse events occurred
tolerability ([9]; regimens of 1-50 mg ABT-384 QD for 5 days): well tolerated
CSF levels as percent of the free plasma levels [2]: 10–50%
CSF levels as percent of the total plasma levels [2]: 0.3–1%
CSF/free plasma exposure ratio [2]: less than 0.5
time to peak levels in the CSF ([2]; after last dose on Day 5): 2.5 to 5 h
hepatic HSD-1 inhibition [10]: full hepatic HSD-1 inhibition
CNS HSD-1 inhibition (CNS formation of D3 cortisol) ([11]; 1 mg ABT-384 QD for 5 days): partial but substantial CNS HSD-1 inhibition; also recorded: Reduced CNS D3 cortisol formation
intrinsic CSF D3 cortisol compared with the level attained in the absence of study drug ([11]; 1 mg regimen, hours 4-8 of each D4 cortisol infusion): approximately two- to three-fold lower
CNS HSD-1 inhibition (CNS formation of D3 cortisol) ([11]; 2-50 mg ABT-384 QD for 5 days, through 40 h after the last dose): full CNS HSD-1 inhibition; also recorded: essentially complete CNS HSD-1 inhibition; also recorded: Complete blockade of D3 cortisol formation in the CNS
minimum daily dose to achieve full CNS HSD-1 inhibition ([11]; QD dosing): ≤ 2 mg
binding to and dissociation from HSD-1 (HSD-1): rapid binding to, and very slow dissociation from; also recorded: rapid binding, slow dissociation kinetics
mean plasma Cmax [3]: 9.41 ng/mL
peripheral HSD-1 inhibition ([12]; 1 mg regimen, at 40 h after the last dose): ~86%
peripheral HSD-1 inhibition ([12]; 1 mg regimen, each of eight time points up to 8 h after the last dose): ~90%
peripheral HSD-1 inhibition ([12]; 2, 10 and 50 mg QD, each of 16 time points up to 40 h after the last dose): 91–93%
